ChEMBL document CHEMBL5338825, “Structure-Based Discovery of Inhibitors of the SARS-CoV-2 Nsp14 N7-Methyltransferase” (J Med Chem, 2023)
Calls of active or inactive are those of the source. The calls are words filed in the database; no cut-off is given here.

Tests used:
[1] = target: Histone-lysine N-methyltransferase EHMT2 (Homo sapiens) (UniProt Q96KQ7); assay: Inhibition of human G9a using biotin-tagged Histone H3 and 3H-SAM as substrate at 10 uM incubated for 1 hrs by TopCount scintillation proximity assay relative to control
Procedure, shortened: (§1)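 Human methyltransferase panel, radiometric assays. Each compound tested at a single 10 μM concentration in triplicate. Enzymes inhibited by more than 50% were taken on to concentration–response.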

[2] = target: Histone-arginine methyltransferase CARM1 (Homo sapiens) (UniProt Q86X55); assay: Inhibition of human PRMT4 using biotin-tagged Histone H3 and 3H-SAM as substrate at 10 uM incubated for 1 hrs by TopCount scintillation proximity assay relative to control; procedure, shortened: as §1
Chain of Histone-arginine methyltransferase CARM1 (Homo sapiens) (Q86X55 whole entry): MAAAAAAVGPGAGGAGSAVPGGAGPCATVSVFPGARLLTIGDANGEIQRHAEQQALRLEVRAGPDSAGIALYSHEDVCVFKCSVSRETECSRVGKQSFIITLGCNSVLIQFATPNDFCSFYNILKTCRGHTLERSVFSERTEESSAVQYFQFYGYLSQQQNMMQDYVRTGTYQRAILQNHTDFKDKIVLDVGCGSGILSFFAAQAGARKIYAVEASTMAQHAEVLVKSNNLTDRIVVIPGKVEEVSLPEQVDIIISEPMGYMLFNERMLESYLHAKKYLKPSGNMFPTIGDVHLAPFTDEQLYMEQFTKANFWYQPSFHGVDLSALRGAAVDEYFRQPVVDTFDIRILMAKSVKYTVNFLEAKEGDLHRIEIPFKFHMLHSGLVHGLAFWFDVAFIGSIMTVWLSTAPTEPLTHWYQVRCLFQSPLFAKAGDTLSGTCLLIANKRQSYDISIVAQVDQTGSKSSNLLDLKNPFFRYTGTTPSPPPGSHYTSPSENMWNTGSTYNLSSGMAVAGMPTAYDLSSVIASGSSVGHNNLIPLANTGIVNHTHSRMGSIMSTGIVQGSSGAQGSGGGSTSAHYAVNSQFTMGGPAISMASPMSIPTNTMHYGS

[3] = target: Protein arginine N-methyltransferase 7 (Homo sapiens) (UniProt Q9NVM4); assay: Inhibition of human PRMT7 using biotin-tagged Histone H2B and 3H-SAM as substrate at 10 uM incubated for 1 hrs by TopCount scintillation proximity assay relative to control; procedure, shortened: as §1
[4] = target: Histone-lysine N-methyltransferase ASH1L (Homo sapiens) (UniProt Q9NR48); assay: Inhibition of human ASH1L using chicken nucleosome and 3H-SAM as substrate at 10 uM incubated for 1 hrs by TopCount scintillation proximity assay relative to control; procedure, shortened: as §1
[5] = target: Histone-lysine N-methyltransferase, H3 lysine-36 specific (Homo sapiens) (UniProt Q96L73); assay: Inhibition of human NSD1 using chicken nucleosome and 3H-SAM as substrate at 10 uM incubated for 1 hrs by TopCount scintillation proximity assay relative to control; procedure, shortened: as §1
Chain of Histone-lysine N-methyltransferase, H3 lysine-36 specific (Homo sapiens) (Q96L73 whole entry): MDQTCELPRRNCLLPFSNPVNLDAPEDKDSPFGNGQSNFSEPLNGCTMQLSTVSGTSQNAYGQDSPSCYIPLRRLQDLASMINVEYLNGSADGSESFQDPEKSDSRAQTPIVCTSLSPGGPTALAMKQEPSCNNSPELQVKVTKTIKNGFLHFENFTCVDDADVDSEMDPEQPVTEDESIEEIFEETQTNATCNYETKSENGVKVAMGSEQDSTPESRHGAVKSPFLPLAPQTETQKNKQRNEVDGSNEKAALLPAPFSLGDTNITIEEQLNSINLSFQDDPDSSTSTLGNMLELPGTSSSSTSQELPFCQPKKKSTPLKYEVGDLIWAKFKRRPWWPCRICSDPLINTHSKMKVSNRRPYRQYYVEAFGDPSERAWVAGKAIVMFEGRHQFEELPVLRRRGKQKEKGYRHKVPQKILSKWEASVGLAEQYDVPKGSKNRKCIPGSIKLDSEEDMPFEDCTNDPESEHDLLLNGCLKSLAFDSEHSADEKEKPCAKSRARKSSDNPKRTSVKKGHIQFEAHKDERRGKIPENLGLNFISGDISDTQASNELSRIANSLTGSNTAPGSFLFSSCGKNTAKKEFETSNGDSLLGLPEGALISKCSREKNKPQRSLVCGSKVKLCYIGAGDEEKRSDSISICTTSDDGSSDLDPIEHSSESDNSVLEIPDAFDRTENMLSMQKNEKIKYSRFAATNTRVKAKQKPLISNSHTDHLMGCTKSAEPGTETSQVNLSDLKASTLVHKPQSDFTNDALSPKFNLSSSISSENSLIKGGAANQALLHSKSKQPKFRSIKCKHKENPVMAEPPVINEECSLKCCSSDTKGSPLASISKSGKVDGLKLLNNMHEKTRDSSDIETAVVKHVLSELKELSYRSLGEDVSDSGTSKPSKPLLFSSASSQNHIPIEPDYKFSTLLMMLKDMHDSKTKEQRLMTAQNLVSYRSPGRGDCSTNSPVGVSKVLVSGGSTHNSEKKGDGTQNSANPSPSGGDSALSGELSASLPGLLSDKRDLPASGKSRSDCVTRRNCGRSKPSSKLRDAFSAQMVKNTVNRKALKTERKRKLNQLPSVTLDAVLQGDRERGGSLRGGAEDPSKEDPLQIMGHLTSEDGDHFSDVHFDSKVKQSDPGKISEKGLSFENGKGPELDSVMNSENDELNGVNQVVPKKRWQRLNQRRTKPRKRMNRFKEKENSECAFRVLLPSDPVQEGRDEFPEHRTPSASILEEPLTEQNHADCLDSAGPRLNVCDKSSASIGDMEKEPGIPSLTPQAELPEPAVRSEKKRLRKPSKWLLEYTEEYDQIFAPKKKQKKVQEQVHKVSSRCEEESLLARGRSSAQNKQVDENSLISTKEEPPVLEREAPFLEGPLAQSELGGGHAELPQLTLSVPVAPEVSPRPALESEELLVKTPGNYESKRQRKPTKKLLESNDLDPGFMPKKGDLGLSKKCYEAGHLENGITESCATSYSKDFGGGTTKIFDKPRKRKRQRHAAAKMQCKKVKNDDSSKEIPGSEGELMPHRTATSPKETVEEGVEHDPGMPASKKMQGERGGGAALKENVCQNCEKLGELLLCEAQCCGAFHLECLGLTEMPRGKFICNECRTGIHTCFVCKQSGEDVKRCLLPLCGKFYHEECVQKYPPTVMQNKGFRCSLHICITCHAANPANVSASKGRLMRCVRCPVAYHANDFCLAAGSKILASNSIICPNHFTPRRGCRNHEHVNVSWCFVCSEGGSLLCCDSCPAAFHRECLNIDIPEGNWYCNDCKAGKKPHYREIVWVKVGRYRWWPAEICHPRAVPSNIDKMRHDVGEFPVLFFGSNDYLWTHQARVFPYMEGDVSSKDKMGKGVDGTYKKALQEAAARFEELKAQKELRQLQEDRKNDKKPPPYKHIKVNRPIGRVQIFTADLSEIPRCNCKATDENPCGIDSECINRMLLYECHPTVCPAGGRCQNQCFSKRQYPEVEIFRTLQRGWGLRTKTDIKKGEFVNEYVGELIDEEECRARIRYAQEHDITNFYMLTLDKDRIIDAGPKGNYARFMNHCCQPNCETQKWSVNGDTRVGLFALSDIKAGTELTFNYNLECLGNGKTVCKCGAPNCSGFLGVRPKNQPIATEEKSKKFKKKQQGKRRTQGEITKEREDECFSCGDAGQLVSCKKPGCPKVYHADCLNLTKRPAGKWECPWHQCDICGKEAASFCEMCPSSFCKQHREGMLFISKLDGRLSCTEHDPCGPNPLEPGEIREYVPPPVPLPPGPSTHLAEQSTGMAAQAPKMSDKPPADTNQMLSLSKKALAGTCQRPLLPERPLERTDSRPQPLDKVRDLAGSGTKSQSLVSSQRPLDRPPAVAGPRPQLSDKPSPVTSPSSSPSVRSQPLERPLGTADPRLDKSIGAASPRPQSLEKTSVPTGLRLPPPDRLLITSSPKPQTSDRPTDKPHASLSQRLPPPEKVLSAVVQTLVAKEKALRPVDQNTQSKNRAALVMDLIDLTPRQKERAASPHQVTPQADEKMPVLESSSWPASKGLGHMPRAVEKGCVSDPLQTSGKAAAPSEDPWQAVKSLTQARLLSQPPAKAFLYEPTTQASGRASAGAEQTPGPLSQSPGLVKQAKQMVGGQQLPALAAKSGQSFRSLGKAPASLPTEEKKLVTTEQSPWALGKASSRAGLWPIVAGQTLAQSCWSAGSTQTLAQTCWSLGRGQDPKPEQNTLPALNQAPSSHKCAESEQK

[6] = target: Protein arginine N-methyltransferase 8 (Homo sapiens) (UniProt Q9NR22); assay: Inhibition of human PRMT8 using biotin-tagged Histone H4 and 3H-SAM as substrate at 10 uM incubated for 1 hrs by TopCount scintillation proximity assay relative to control; procedure, shortened: as §1
[7] = target: Histone-lysine N-methyltransferase NSD2 (Homo sapiens) (UniProt O96028); assay: Inhibition of human NSD2 using chicken nucleosome and 3H-SAM as substrate at 10 uM incubated for 1 hrs by TopCount scintillation proximity assay relative to control; procedure, shortened: as §1
[8] = target: Protein arginine N-methyltransferase 9 (Homo sapiens) (UniProt Q6P2P2); assay: Inhibition of human PRMT9 using biotin-tagged SAP145 and 3H-SAM as substrate at 10 uM incubated for 1 hrs by TopCount scintillation proximity assay relative to control; procedure, shortened: as §1
[9] = target: Replicase polyprotein 1ab (Severe acute respiratory syndrome coronavirus 2) (UniProt P0DTD1); assay: Non-covalent inhibition of N-terminal 6His/SUMO-tagged SARS-CoV-2 NSP14 expressed in Escherichia coli Rosetta 2 (DE3) PlysS cells using 5'GpppACCCCCCCCC-Biotin 3' and 3H-SAM as substrates incubated for 30 mins by TopCount scintillation proximity assay
Procedure, shortened: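 Radiometric N7-MTase assay tracking [3H]-methyl transfer from SAM onto the cap of […] RNA, run with 0.01% v/v Triton X-100. Concentration–response in triplicate to give IC50.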

[10] = target: Histone-lysine N-methyltransferase SETD2 (Homo sapiens) (UniProt Q9BYW2); assay: Inhibition of human SETD2 using biotin-tagged Histone H3 and 3H-SAM as substrate at 10 uM incubated for 1 hrs by TopCount scintillation proximity assay relative to control
Procedure, shortened: (§2)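 Selectivity panel against human SAM-dependent methyltransferases, radiometric format. Single test concentration of 10 μM, triplicate, read as percent inhibition.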

[11] = target: Histone-lysine N-methyltransferase SMYD3 (Homo sapiens) (UniProt Q9H7B4); assay: Inhibition of human SMYD3 using biotin-tagged MAP3K2 and 3H-SAM as substrate at 10 uM incubated for 1 hrs by TopCount scintillation proximity assay relative to control; procedure, shortened: as §2
Chain of Histone-lysine N-methyltransferase SMYD3 (Homo sapiens) (Q9H7B4 whole entry): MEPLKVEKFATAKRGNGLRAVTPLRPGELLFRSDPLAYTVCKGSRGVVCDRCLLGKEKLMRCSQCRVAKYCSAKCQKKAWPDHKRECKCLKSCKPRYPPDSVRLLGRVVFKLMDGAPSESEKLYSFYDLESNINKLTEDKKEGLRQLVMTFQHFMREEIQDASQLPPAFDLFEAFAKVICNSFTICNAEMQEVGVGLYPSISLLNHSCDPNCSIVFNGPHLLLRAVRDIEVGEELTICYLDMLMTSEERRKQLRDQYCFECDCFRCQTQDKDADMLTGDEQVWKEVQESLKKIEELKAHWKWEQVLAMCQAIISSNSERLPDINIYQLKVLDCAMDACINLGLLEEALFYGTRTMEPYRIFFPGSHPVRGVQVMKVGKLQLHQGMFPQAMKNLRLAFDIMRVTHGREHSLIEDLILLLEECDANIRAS

[12] = target: Histone-lysine N-methyltransferase SUV39H2 (Homo sapiens) (UniProt Q9H5I1); assay: Inhibition of human SUV39H2 using Biotin-tagged histone H3 and 3H-SAM as substrate at 10 uM incubated for 1 hrs by TopCount scintillation proximity assay relative to control; procedure, shortened: as §2
Chain of Histone-lysine N-methyltransferase SUV39H2 (Homo sapiens) (Q9H5I1 whole entry): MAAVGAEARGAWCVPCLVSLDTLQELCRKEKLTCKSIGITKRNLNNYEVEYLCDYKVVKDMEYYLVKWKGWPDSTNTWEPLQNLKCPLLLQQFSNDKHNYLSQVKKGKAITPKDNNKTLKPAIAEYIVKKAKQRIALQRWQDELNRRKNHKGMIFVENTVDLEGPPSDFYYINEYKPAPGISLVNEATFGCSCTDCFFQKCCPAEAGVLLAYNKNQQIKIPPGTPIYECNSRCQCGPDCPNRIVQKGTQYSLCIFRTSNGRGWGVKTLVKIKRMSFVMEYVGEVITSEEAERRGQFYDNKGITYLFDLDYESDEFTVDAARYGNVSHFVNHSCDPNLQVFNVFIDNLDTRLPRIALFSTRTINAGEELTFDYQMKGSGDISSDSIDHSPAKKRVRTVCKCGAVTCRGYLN

[13] = target: Histone-lysine N-methyltransferase 2C (Homo sapiens) (UniProt Q8NEZ4); assay: Inhibition of human MLL3 using biotin-tagged Histone H3 and 3H-SAM as substrate at 10 uM incubated for 1 hrs by TopCount scintillation proximity assay relative to control; procedure, shortened: as §1
[14] = target: N-lysine methyltransferase KMT5A (Homo sapiens) (UniProt Q9NQR1); assay: Inhibition of human SETD8 using biotin-tagged Histone H4 and 3H-SAM as substrate at 10 uM incubated for 1 hrs by TopCount scintillation proximity assay relative to control; procedure, shortened: as §2
[15] = target: Histone-lysine N-methyltransferase SETDB1 (Homo sapiens) (UniProt Q15047); assay: Inhibition of human SETDB1 using biotin-tagged Histone H3 and 3H-SAM as substrate at 10 uM incubated for 1 hrs by TopCount scintillation proximity assay relative to control; procedure, shortened: as §2
[16] = target: Histone-lysine N-methyltransferase KMT5B (Homo sapiens) (UniProt Q4FZB7); assay: Inhibition of human SUV420H1 using Biotin-tagged H4K20me1 and 3H-SAM as substrate at 10 uM incubated for 1 hrs by TopCount scintillation proximity assay relative to control; procedure, shortened: as §2
Chain of Histone-lysine N-methyltransferase KMT5B (Homo sapiens) (Q4FZB7 whole entry, looked up): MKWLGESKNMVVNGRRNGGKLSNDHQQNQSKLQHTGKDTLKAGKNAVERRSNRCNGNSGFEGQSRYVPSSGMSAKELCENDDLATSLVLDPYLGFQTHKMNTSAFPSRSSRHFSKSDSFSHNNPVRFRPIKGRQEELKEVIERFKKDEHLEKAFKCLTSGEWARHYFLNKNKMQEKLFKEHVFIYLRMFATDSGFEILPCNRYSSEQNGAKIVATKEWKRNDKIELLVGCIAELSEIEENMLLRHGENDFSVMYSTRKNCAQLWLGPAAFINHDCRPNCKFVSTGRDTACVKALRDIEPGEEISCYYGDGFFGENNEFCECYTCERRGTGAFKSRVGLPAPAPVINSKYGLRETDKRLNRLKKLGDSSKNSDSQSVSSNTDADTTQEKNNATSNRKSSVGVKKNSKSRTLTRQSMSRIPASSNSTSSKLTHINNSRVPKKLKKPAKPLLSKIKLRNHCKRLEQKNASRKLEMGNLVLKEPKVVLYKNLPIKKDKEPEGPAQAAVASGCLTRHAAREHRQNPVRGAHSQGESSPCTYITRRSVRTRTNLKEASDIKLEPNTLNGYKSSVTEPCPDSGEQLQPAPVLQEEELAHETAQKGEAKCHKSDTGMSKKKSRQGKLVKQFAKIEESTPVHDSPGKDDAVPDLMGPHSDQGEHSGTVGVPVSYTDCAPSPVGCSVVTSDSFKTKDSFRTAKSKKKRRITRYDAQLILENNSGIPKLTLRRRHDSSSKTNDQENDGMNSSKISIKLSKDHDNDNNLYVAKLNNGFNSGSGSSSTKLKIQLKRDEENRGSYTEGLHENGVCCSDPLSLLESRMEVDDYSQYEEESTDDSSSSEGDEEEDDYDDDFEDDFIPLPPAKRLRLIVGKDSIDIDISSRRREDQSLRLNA

Cc1c(C(=O)/C=C/c2ccc(O)c([N+](=O)[O-])c2)c(C#N)c2n1CCC2
inhibition [1]: < 50% | inhibition [2]: < 50% | inhibition [3]: < 50% | inhibition [4]: < 50% | inhibition [5]: < 50% | inhibition [6]: < 50% | inhibition [7]: < 50% | inhibition [8]: < 50% | inhibition [9]: Active | inhibition [10]: < 50% | inhibition [11]: < 50% | inhibition [12]: < 50% | inhibition [13]: < 50% | inhibition [14]: < 50% | inhibition [15]: < 50% | inhibition [16]: < 50%
